Test results published in the M2OR odorant receptor database.
Changes are numbered by the printed parent chain.

Assays:
Details in all cases: stereoisomer not certain
[1] = target: T1, OR8B4 (Homo sapiens) (UniProt Q96RC9)
T1 sequence (whole entry): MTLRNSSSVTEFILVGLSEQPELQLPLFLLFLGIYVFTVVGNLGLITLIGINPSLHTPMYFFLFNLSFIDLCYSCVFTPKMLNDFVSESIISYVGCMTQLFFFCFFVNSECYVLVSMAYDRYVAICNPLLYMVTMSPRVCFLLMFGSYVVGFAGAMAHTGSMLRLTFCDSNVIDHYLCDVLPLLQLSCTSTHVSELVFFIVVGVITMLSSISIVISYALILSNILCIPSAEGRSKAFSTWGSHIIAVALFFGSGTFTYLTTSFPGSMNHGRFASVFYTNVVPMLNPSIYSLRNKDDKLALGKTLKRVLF
Procedure, shortened: (§1)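 Each entry records the cell line, G-protein, co-transfected protein and tags used. Methods varied with the source, often transient luciferase assays in mammalian cell lines. A receptor–molecule pair is called responsive (active) if the original authors judged its signal statistically different from baseline and non-responsive (inactive) otherwise.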

[2] = target: T2, OR8B8 (Homo sapiens) (UniProt Q15620)
T2 sequence (whole entry): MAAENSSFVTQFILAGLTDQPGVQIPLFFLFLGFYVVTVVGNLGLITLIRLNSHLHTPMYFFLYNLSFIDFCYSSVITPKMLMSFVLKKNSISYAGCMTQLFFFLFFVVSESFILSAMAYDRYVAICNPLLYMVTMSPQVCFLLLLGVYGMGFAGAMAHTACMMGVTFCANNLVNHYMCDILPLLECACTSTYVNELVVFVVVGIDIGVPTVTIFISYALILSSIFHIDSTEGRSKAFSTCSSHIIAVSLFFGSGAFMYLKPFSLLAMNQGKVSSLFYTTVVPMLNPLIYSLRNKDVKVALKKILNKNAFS
Procedure, shortened: as §1

[3] = target: T3, OR8D1 (Homo sapiens) (UniProt Q8WZ84)
T3 sequence (whole entry): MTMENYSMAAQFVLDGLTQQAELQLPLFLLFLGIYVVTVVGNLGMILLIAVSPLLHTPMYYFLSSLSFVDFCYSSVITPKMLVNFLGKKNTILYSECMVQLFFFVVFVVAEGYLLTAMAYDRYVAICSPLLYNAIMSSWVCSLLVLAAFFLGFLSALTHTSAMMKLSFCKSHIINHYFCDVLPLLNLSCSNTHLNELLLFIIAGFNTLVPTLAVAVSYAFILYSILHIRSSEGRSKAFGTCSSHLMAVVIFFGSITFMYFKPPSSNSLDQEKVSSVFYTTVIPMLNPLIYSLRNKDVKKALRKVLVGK
Procedure, shortened: as §1

[4] = target: T4, OR8D2 (Homo sapiens) (UniProt Q9GZM6)
T4 sequence (whole entry): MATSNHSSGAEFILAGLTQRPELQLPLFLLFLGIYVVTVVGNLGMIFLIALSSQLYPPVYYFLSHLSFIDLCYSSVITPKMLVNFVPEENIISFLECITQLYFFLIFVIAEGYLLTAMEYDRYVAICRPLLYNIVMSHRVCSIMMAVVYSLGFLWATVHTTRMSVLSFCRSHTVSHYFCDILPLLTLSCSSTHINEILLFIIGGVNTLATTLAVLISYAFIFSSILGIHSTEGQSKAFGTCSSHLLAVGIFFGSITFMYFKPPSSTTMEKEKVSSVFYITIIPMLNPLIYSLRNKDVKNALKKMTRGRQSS
Procedure, shortened: as §1

[5] = target: T5, OR8D4 (Homo sapiens) (UniProt Q8NGM9)
T5 sequence (whole entry): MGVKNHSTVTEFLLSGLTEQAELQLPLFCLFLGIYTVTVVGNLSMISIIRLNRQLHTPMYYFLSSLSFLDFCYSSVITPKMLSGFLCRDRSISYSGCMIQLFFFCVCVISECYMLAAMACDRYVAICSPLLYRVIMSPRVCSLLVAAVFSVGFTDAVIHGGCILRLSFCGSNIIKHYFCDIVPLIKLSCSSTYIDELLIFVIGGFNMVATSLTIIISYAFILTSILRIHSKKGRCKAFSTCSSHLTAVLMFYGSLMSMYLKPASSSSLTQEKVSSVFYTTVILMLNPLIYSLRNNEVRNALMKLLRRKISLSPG
Procedure, shortened: as §1

[6] = target: T6, OR8G1 (Homo sapiens) (UniProt Q15617)
T6 sequence (whole entry): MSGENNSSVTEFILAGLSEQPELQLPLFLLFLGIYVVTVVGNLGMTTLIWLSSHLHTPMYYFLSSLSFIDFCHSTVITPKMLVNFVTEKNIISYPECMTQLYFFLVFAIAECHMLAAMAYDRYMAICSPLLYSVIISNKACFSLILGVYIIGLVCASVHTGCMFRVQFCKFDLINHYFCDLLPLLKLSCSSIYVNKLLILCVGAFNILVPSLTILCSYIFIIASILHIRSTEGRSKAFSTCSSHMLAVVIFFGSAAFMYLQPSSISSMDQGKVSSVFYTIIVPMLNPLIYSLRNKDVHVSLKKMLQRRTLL
Procedure, shortened: as §1

[7] = target: T7, OR8G5 (Homo sapiens) (UniProt Q8NG78)
T7 sequence (whole entry): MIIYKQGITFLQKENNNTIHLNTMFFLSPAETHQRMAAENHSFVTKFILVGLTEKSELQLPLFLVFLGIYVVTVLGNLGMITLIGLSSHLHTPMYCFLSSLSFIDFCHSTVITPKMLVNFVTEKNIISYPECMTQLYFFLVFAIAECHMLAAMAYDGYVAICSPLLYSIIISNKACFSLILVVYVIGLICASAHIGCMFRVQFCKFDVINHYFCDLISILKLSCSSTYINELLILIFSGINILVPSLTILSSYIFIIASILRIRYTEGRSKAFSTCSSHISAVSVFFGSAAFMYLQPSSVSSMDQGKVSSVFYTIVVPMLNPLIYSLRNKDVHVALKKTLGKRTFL
Procedure, shortened: as §1

[8] = target: T8, OR8H1 (Homo sapiens) (UniProt Q8NGG4)
T8 sequence (whole entry): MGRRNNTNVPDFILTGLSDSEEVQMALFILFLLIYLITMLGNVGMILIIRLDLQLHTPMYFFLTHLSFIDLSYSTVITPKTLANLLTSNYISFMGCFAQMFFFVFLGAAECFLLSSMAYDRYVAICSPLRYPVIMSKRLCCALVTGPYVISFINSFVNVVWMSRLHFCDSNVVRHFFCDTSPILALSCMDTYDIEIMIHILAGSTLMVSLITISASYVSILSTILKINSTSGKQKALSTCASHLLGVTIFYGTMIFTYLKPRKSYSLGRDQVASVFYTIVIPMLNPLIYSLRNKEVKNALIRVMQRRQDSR
Procedure, shortened: as §1

[9] = target: T9, OR8H2 (Homo sapiens) (UniProt Q8N162)
T9 sequence (whole entry): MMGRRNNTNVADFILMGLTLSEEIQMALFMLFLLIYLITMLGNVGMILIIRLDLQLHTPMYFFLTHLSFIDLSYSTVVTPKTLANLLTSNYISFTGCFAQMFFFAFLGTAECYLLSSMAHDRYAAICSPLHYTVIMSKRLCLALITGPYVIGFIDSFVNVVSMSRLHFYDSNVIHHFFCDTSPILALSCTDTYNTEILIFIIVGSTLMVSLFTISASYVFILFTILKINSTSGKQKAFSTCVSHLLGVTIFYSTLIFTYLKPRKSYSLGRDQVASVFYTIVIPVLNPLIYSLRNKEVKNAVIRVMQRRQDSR
Procedure, shortened: as §1

[10] = target: T10, OR8H3 (Homo sapiens) (UniProt Q8N146)
T10 sequence (whole entry): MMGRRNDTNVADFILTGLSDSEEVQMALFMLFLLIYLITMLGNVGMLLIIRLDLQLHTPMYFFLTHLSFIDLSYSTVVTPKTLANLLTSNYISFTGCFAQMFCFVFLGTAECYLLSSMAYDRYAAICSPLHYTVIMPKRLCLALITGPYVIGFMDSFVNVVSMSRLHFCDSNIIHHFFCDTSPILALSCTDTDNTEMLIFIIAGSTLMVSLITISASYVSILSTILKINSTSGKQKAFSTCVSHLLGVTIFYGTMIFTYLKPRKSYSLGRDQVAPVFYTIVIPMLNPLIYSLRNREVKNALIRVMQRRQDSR
Procedure, shortened: as §1

[11] = system: T11, OR8B3 H20R Q24R M114I
T11 sequence (whole entry): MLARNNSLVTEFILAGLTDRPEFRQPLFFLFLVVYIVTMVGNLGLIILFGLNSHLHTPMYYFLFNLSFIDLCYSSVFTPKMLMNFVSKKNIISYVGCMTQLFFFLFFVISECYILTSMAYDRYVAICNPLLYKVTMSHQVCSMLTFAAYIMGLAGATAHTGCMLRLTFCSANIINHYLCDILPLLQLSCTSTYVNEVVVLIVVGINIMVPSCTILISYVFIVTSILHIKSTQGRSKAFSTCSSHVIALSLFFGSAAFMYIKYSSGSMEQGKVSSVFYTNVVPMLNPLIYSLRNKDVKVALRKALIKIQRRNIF
Procedure, shortened: as §1

[12] = system: T12, OR8B3 H20R Q24R Y113H
T12 sequence (whole entry): T11 sequence (whole entry) with Y113H, I114M
Procedure, shortened: as §1

[13] = system: T13, OR8B3 H20R Q24R
T13 sequence (whole entry): T11 sequence (whole entry) with I114M
Procedure, shortened: as §1

[14] = system: T14, OR8B4
T14 sequence (whole entry): T1 sequence (whole entry) with E22G
Procedure, shortened: as §1

[15] = system: T15, OR8B8 L101P
T15 sequence (whole entry): T2 sequence (whole entry) with L101P
Procedure, shortened: as §1

[16] = system: T16, OR8D1 C127G L194P
T16 sequence (whole entry): T3 sequence (whole entry) with C127G, L194P
Procedure, shortened: as §1

[17] = system: T17, OR8D1 L194P
T17 sequence (whole entry): T3 sequence (whole entry) with L194P
Procedure, shortened: as §1

[18] = system: T18, OR8D4 C120Y R133K
T18 sequence (whole entry): T5 sequence (whole entry) with C120Y, R133K
Procedure, shortened: as §1

[19] = system: T19, OR8H2 H120Y Y169C V284M
T19 sequence (whole entry): T9 sequence (whole entry) with H120Y, Y169C, V284M
Procedure, shortened: as §1

[20] = system: T20, OR8H3
T20 sequence (whole entry): T10 sequence (whole entry) with P137S
Procedure, shortened: as §1

Structure (SMILES) | odorant receptor agonist call [1] | odorant receptor agonist call [2] | odorant receptor agonist call [3] | odorant receptor agonist call [4] | odorant receptor agonist call [5] | odorant receptor agonist call [6] | odorant receptor agonist call [7] | odorant receptor agonist call [8] | odorant receptor agonist call [9] | odorant receptor agonist call [10] | odorant receptor agonist call [11] | odorant receptor agonist call [12] | odorant receptor agonist call [13] | odorant receptor agonist call [14] | odorant receptor agonist call [15] | odorant receptor agonist call [16] | odorant receptor agonist call [17] | odorant receptor agonist call [18] | odorant receptor agonist call [19] | odorant receptor agonist call [20]
CCCCCC(S)C(C)CO (configuration not stated) | inactive | inactive | inactive | inactive | inactive | inactive | inactive | inactive | inactive | inactive |  |  |  |  |  |  |  |  |  | 
CCCCC(S)C(C)CO (configuration not stated) | inactive | inactive | inactive | inactive | inactive | inactive | inactive | inactive | inactive | inactive |  |  |  |  |  |  |  |  |  | 
CCCC(S)CCOC(C)=O (configuration not stated) | inactive | inactive | inactive | inactive | inactive | inactive | inactive | inactive | inactive | inactive | inactive | inactive | inactive | inactive | inactive | inactive | inactive | inactive | inactive | inactive
CCCCCCC=CCCC=O | inactive | inactive | inactive | inactive | inactive | inactive | inactive | inactive | inactive | inactive | inactive | inactive | inactive | inactive | inactive | inactive |  | inactive | inactive | inactive
CC1=NC(C)C(C)S1 (configuration not stated) | inactive | inactive | inactive | inactive | inactive | inactive | inactive | inactive | inactive | inactive | inactive | inactive | inactive | inactive | inactive | inactive | inactive | inactive | inactive | inactive
CC(=O)c1c(C)c([N+](=O)[O-])c(C(C)(C)C)c([N+](=O)[O-])c1C | inactive | inactive | inactive | inactive | inactive | inactive | inactive | inactive | inactive | inactive |  |  |  |  |  |  |  |  |  | 
CCOC(C)OCC |  |  | inactive |  |  |  |  |  |  |  |  |  |  |  |  |  |  |  |  | 
CCCCC(C)CCC(=O)O (configuration not stated) |  |  | inactive |  |  |  |  |  |  |  |  |  |  |  |  |  |  |  |  | 
CC1=CCC(C(C)C)C=C1 (configuration not stated) |  |  | inactive |  |  |  |  |  |  |  |  |  |  |  |  |  |  |  |  | 
CC1=C(O)C(=O)OC1C (configuration not stated) | inactive | inactive | active | inactive | inactive | inactive | inactive | inactive | inactive | inactive | inactive | inactive | inactive | inactive | inactive | inactive | inactive | inactive | inactive | inactive
CC1=C(O)C(=O)C(C)O1 (configuration not stated) | inactive | inactive | inactive | inactive | inactive | inactive | inactive | inactive | inactive | inactive | inactive | inactive | inactive | inactive | inactive | inactive | inactive | inactive | inactive | inactive
